Reference: the RNAGym collection of RNA variant scans (doi:10.1126/science.aae0568)
Fewer inactive variants are shown than the library holds.

B1: tRNA (parent)
chain: GUUCCGUUGGCGUAAUGGUAACGCGUCUCCCUCCUAAGGAGAAGACUGCGGGUUCGAGUCCCGUACGGAACG

Variants of: B1
Test: yeast fitness relative to wild type (ratio to wild type); higher = fitter; tRNA-Arg(CCU), competitive growth, 37 C, YPD
Outline: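 Gene amplicons from the start population and from each of six end populations were read by 100-nucleotide paired-end sequencing. Those end populations came from pooled Saccharomyces cerevisiae strains carrying tRNA-Arg(CCU) gene variants at the native locus, competed in YPD at 37°C for 24 hours. Fitness relative to wild type was worked out from changes in genotype frequencies. Genotypes needed ≥ 100 starting reads, and estimates < 0.5 were set to 0.5.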

| Variant | yeast fitness |
| --- | --- |
| GUUUCGUUGGCGUAAAGGUGACGCGUCUCCCUCCUAAGGAGAAGACUGCGGGUUCGAGUCCCGUACGGAACG | 0.665 |
| GUUUCGUUGGCGUAAAGGUGACGCGUCUCCCUCCUAAGGAGAAGACUGUGGGUUCGAGUCCCGUAUGGAACG | ≤ 0.5 |
| GUUUCGUUGGCGUAAAGGUUACGCGUCCCCCUCCCAAGCAGCAGACUACGGGUUCGAGUCCCGUACGGAACG | ≤ 0.5 |
| GUUUCGUUGGCGUAAAGGUAACGCGUCUCCCUCCUACGGAGAAGACUGCGGGUUCGAGUCCCGUACGGAACG | ≤ 0.5 |
| GUUUCGUUGGCGUAAAGGUAACGCGUCUCCCUCCUAUGGAGAAGACUGCGGGUUGGAGUCCCGUACGGAACG | ≤ 0.5 |
| GUUUCGUUGGCGUAAAGGUAACGCGUCUCCCUCCUAAGGUGAAGACUGCGGGUUCGAGUCCCGUACGGAACG | 0.666 |
| GUUUCGUUGGCGUAAAGGUAACACGUCUCCCUCCUGAGGAGAAGACUGGGGGUUCGAGUCCCGUACGGAACG | ≤ 0.5 |
| GUUUCGUUGGCGUAAAGGUAACACGUCUCCCUCCUGAGGAGAAGACUGGGGGUUCGAGUCACGUACGGAACG | ≤ 0.5 |
| GUUUCGUUGGCGUAACGGUAACGCGUCUCCCUCCUAAGGAGAAGACUGCGGGUUCGAGUCCCGUACGGAACG | 1.02 |
| GUUUCGUUGGCGUAACGGUAACGCGUCUCCCUCCUAAGGAGCAGACUGCGGGUUCGAGUCCCGUACGGAACG | 0.579 |
| GUUUCGUUGGCGUAACGGUAACGCGUCUCCCUCCUAAGGAGGAGACUGCGGGUUCGAGUCCCGUACGGAACG | 0.72 |
| GUUUCGUUGGCGUAACGGUAACGCGUCUCCCUCCUAAGGAGGAGACUGCGGGUUCGAAUCCCGUACGGAACG | 0.552 |
| GUUUCGUUGGCGUAACGGUAACGCGUCUCCCUCCUAAGGAGAAGACUGCGGGUUCGAGUCCCGUACGGCACG | 0.774 |
| GUUUCGUUGGCGUAACGGUAACGUGUCUCCCUCCUAAGGAGAAGACUGCGGGUUCGAGUCCCGUACGGAACG | 0.675 |
| GUUUCGUUGGCGUAACGGUAACGCGUCUCCCUCCUAAGGAGAAGACUGCGGGUUCGAGUCUCGUACGGAACG | 0.737 |
| GUUUCGUUGGCGUAACGGUAACGCGUCUCCCUCCUAAGGAGAAGACUCCGGGUUCGAGUCCCGUACGGAACG | 0.702 |
| GUUUCGUUGGCGUAAGGGUAACGCGUCUCCCUCCUAAGGAGAAGACUGCGGGUUCGAGUCCCGUACGGAACG | 1.05 |
| GUUUCGUUGGCGUAAGGGUAACGCGUCUCCCUCCUAAGGAGAAGACUGCGGGUUCGAGUCCCGUACGGCACG | 0.645 |
| GUUUCGUUGGCGUAAGGGUAACGCGUCUCCCUCCUAAGGAGAAGACGGCGGGUUCGAGUCCCGUACGGAACG | 0.602 |

| Variant | yeast fitness |
| --- | --- |
| GUUUCGUUGGCGUAAUGGAAACGCGUCUCCCUCCUAGGGAGAACACUGCGGGUUCGUGUCCCGUACGCAACG | ≤ 0.5 |
| GUUUCGUUGGCGUAAUGGAAACGCGUCUUCCUGCUAAGGAGAAGACUGCGGGUUCGAGUCCAGUACGGAACG | ≤ 0.5 |
| GUUUCGUUGGCGUAAUGGAAACGCGUCUCGCUCCUCAGGAGAAGACUGCGGGUUCGAGUCCCGUAAGCAACG | ≤ 0.5 |
| GUUUCGUUGGCGUAAUGGAAACGCGUCUCCGUCCUAAGGAGAAGACUGCGGGUUCGAGUCCCGUCUGGAACG | ≤ 0.5 |
| GUUUCGUUGGCGUAAUGGAAACGCGUCUCCCUCCUAAGGAGAAGACUGCAGGUUCGAGUCCCGUACGUAACG | ≤ 0.5 |
| GUUUCGUUGGCGUAAUGGCAACGCGUCUCCCUCCUAAGGUGAAGACUGCGGGUUCGAGUCCCGUACGGAACG | 0.674 |
| GUUUCGUUGGCGUAAUGGCAACGCGUCUACCUCCUAAGGAGAAGACUGCGGGUUCGAGUCCCGUACGGAUCG | 0.632 |
| GUUUCGUUGGCGUAAUGGCAACGCGUCUCCAUCCUAAGGACAAGACUGCGGGUUCGAGUCCCGUACGGAACG | 0.53 |
| GUUUCGUUGGCGUAAUGGCAACGCGUCUCCAUCCUAAGGACAAGACUGCGGGUUAGAGUCCCGUACGGAACG | ≤ 0.5 |
| GUUUCGUUGGCGUAAUGGUAACGCGACUCCCUCCUACGGAGCAGACUGUGGGUUCAAGUCCCGUACGGAACG | ≤ 0.5 |
| GUUUCGUUGGCGUAAUGGUAACGCGACUCCCUCCUAGGGAGAAGACUGCGGGUUCGAGUCCCGUACGGAACG | ≤ 0.5 |
| GUUUCGUUGGCGUAAUGGUAACGCGACUCCCUCCUAGGGAGAAGACUGCGGGUUCGAGUCCCGUAGGGAACG | ≤ 0.5 |
| GUUUCGUUGGCGUAAUGGUAACGCGACUCCCUCCUAAGGAGAAGACUGCGGGUUCGAGUCCCGUACGGUACG | 0.641 |
| GUUUCGUUGGCGUAAUGGUAACGCGACUCCGUCCUAAGGAGAAGACUGCGGGUUCGAGUCCCGUACGGAACG | 0.603 |
| GUUUCGUUGGCGUAAUGGUAACGCGACUCCCUAGUAAGGAGAAGACUGCGGGUUCGAGUCCCGUACGGAACG | ≤ 0.5 |
| GUUUCGUUGGCGUAAUGGUAACGCGACUCCCUCCUAAGGAGAAGACUGCGGGUUCAAGUCCCGUACGGAACG | 0.632 |
| GUUUCGUUGGCGUAAUGGUAACGCGCCUCCCUCCUAAGGAGAAGACUGCGGGUUCGAGUCCCGUACGGAACG | 1.04 |
| GUUUCGUUGGCGUAAUGGUAACGCGCCUCCCUCCUCAGGAGAAGACUGCGGGUUCGAGUCCCGUACGGAACG | ≤ 0.5 |
| GUUUCGUUGGCGUAAUGGUAACGCGCCUCCCUCCUCAGGAGAAGACUGCGGGUUCGAGUCCCGAACGGACCG | ≤ 0.5 |
